V1R ag counter: V1a receptor agonism, counter-screen for OXTR agonists; P37288; CHO-V1R cells, Fluo-8 calcium fluorescence, agonist mode; 0% DMSO, 100% 3 nM vasopressin; activation, % at 3 µM; actives 0.25% (n = 320,000);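 active = activation above the mean activation of all tested compounds plus 3 SD, per screening run, cut at about 20% in these data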;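 also: signal is peak over basal fluorescence ratio across a 100 second FLIPR read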
OXTR ag: human OXTR agonism; P30559; CHO-OTR cells, Fluo-8 calcium fluorescence; normalized: DMSO 0%, oxytocin 100%; activation, % at 3 µM; actives 0.32% (n = 320,000); AID 2435;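 active = activation above the mean of all tested compounds plus 3 SD, cutoff set per screening run, cut at about 20% in these data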;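 also: peak over basal fluorescence ratio from a 100 s FLIPR kinetic read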
Target sequence (P30559 whole entry, looked up): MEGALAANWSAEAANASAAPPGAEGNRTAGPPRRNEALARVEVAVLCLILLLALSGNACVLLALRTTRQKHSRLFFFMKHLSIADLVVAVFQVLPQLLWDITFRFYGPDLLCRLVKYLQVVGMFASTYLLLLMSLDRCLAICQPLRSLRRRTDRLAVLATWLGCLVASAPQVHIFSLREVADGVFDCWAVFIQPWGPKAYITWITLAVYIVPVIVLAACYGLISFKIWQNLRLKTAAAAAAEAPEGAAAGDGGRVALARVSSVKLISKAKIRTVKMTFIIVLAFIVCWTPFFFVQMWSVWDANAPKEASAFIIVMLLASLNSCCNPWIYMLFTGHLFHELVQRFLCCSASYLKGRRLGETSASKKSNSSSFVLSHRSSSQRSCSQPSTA
OXTR potentiate: potentiates the human oxytocin receptor response. CHO-OTR cells, Fluo-8 calcium fluorescence, potentiator mode; 0% = oxytocin EC15, 100% = EC100. activation, % at 3 µM. actives 0.061% (n = 320,000). AID 2445. P30559;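 active = activation above that plate's cutoff, the mean activation of tested compounds plus 3 SD, cut at about 6.6% in these data, passing the limit was not always enough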;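 also: 100% uses oxytocin at 75 nM as the full agonist control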
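System: human OTR in CHO cells / Also added: sub-maximal oxytocin, roughly EC15 / Control set: EC15 oxytocin low, 75 nM oxytocin high / Schedule: 6 min compound pre-incubation at room temperature, 100 s kinetic read / Compound: single-point 3.0 µM / Replication: singlicate / Technique: Fluo-8 calcium dye fluorescence / Read-out basis: % activation of max/min ratio relative to oxytocin controls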
zfTRPN1 agonist: zebrafish TRPN1 (NompC) channel agonism | HEK293 zebrafish TRPN1-YFP, Fluo-8 calcium fluorescence; 100% = response to 87 µM carbachol | activation, % at 3 µM | actives 0.18% (n = 220,000) | AID 1424;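 active = activation above its plate's cutoff, the mean activation of test wells on that plate plus 3 SD, cut at about 19% in these data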;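 also: 0% = DMSO alone and 100% = 87 µM carbachol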
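Material: zebrafish TRPN1-YFP in HEK293 cells. Doses: one dose of 3 µM, 0.3% DMSO. Incubation: dye 1 h 37 °C plus 30 min RT. Measured by: intracellular calcium fluorescence with Fluo-8.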
TRPML3 ag: activates the human TRPML3 channel | Q8TDD5 | HEK293 TRPML3-YFP, Fluo-8 calcium fluorescence; 100% = the carbachol control signal | activation, % at 3 µM | actives 0.29% (n = 220,000) | AID 1448;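 active = activation above its plate's cutoff, the mean activation of the plate's test wells plus 3 SD, cut at about 12% in these data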;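 also: 0% = DMSO only wells and 100% = carbachol wells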
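Test system – HEK293 line with stable expression of human TRPML3-YFP channel · Control set – carbachol 87 µM final as high control (100%), DMSO as low control (0%) · Signal – Fluo-8 calcium dye fluorescence, ex 470-495, em 515-575 nm · Incubation – 1-h 37 °C dye load, 5-s basal, 120-s post-compound reads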
TRPN1 ag 2: activates zebrafish TRPN1, counter-screen for TRPML3 agonists. HEK293 zebrafish TRPN1-YFP, Fluo-8 calcium fluorescence; scaled: carbachol wells 100%, DMSO wells 0%. shares compounds with TRPML3 ag. activation, % at 3 µM. actives 10% (n = 310);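 active = mean activation over replicates above a set limit taken from the earlier TRPN1 channel primary screen, cut at about 19% in these data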;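 also: 100% = carbachol and 0% = 0.3% DMSO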
TRPML3 ag conf: human TRPML3 agonism, confirmation | shares compounds with TRPML3 ag | HEK293 TRPML3-YFP, Fluo-8 calcium fluorescence; 100% set by carbachol, 0% by DMSO | activation, % at 3 µM | actives 80% (n = 310) | AID 1526;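 active = activation above a set limit derived from the earlier primary screen, cut at about 12% in these data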
* = called active by the depositor; · = not tested or not shown. Rows were chosen to be rich in hits. Some 0.55% of all compounds tested hit in one or more screens of this group.

SMILES | V1R ag counter | OXTR ag | OXTR potentiate | zfTRPN1 agonist | TRPML3 ag | TRPN1 ag 2 | TRPML3 ag conf
CC1C/C(=C/c2ccncc2)C(=O)/C(=C/c2ccncc2)C1 (configuration not stated) | 9 | 7 | -7 | 4 | 3 | · | ·
Cc1csc(N/N=C/c2ccc([N+](=O)[O-])cc2)n1 | 1 | 1 | -3 | · | · | · | ·
COc1ccc(S(=O)(=O)Nc2ccc(N3CCOCC3)cc2)cc1 | 3 | 2 | -12 | · | · | · | ·
Cc1ccc(Oc2ccc(Cl)cc2N)cc1 | -1 | -3 | 2 | 12 | 16* | -2 | -2
COc1ccc(C2c3[nH]c4ccccc4c3CCN2C(=O)Cc2nonc2C)c(F)c1 (configuration not stated) | 2 | 2 | -1 | 1 | -1 | · | ·
Cc1cc(NC(=O)c2ccc(Cl)cc2)ccc1NC(=O)c1ccccc1Cl | 1 | 0 | -2 | · | · | · | ·
CCn1c(=O)cc(C(F)(F)F)[nH]c1=S | 0 | 0 | 7 | 0 | 1 | · | ·
COc1ccc(/C(N)=N/OC(=O)CN(C)S(=O)(=O)c2ccccc2)cc1 | · | · | · | 4 | 106* | 2 | 40*
COc1ccc(CCN2C(=O)CSC2=Nc2ccc(C(C)C)cc2)cc1OC | 8 | 0 | -15 | 5 | 13* | 5 | 14*
Cc1ccc(N2C(=O)c3ccc(C(=O)N4CCN(c5ccc(C)c(C)c5)CC4)cc3C2=O)cc1 | 0 | 0 | -3 | -1 | 1 | · | ·
CNC(=S)N(Cc1ccc(Cl)cc1)Cc1cccs1 | 1 | 2 | -7 | 1 | 1 | · | ·
CCOc1ccccc1NC(=O)C1CCN(c2ccc(S(=O)(=O)N3CCCC3)cc2)CC1 | 0 | 0 | -6 | 0 | 20* | 1 | 20*
O=C(NCCc1ccc(Cl)cc1)c1ccc2[nH]c(=O)c(=O)[nH]c2c1 | 0 | 1 | 3 | · | · | · | ·
C=CCN1C(=O)c2cccc3c(N4CCCCC4)ccc(c23)C1=O | 10 | 9 | -6 | 9 | 4 | · | ·
O=C(c1cc(COc2ccccc2)on1)N1CCCC(CN2CCOCC2)C1 (configuration not stated) | 2 | 1 | -4 | · | · | · | ·
OCC1(CCc2ccccc2)CCN(Cc2cccn2-c2cccnc2)CC1 | 0 | 0 | -6 | 0 | 1 | · | ·
CN(CCOc1ccccc1)c1ccc(S(=O)(=O)N2CCCCC2)cn1 | -1 | -2 | -8 | 0 | 26* | 0 | 52*
CC1(c2cccc(Br)c2)NC(=O)N(CC(=O)N2CCc3ccccc32)C1=O (configuration not stated) | 6 | 5 | -9 | · | · | · | ·
COC(=O)c1ccc(/C(O)=C(\C#N)c2nc3ccccc3s2)cc1 | 10 | 9 | -9 | 6 | 4 | · | ·
Cc1ccc(S(=O)(=O)N2CCc3ccccc3C2CN2C(=O)c3ccccc3C2=O)cc1 (configuration not stated) | -1 | -1 | -16 | 1 | 22* | -1 | 13*
Cc1cc2nc3c(=O)[nH]c(=O)[nH]c3nc2c([N+](=O)[O-])c1N | · | · | · | 15 | 12* | 7 | 5
COc1ccc(S(=O)(=O)N(CC(=O)N2CCOCC2)c2cc(Cl)ccc2OC)cc1OC | 1 | 0 | -8 | 3 | 45* | 2 | 42*
CC(=Nc1ccccc1O)c1sc2ccccc2c1O | 31* | 27* | -9 | 16 | 12* | 21* | 9
COc1ccc(C(=O)NNC(=S)NC(=O)/C=C/c2cccs2)cc1 | 1 | 3 | -7 | 2 | 0 | · | ·
Cc1ccc(S(=O)(=O)c2c(C)cc(C)nc2Oc2cccc(C(F)(F)F)c2)cc1 | 0 | -1 | -5 | 0 | 14* | 0 | 42*
SMILES | V1R ag counter | OXTR ag | OXTR potentiate | zfTRPN1 agonist | TRPML3 ag | TRPN1 ag 2 | TRPML3 ag conf
CC1CC(C)(C)N(C(=O)CN2C(=O)c3ccccc3C2=O)c2ccccc21 (configuration not stated) | -1 | -2 | -15 | 4 | 210* | 97* | 205*
COc1ccc(S(=O)(=O)N2CCC(C)CC2)cc1Br | -1 | -2 | -14 | 0 | 66* | -1 | 106*
CCOC(=O)c1ccc(S(=O)(=O)N2CCC(C(=O)O)CC2)cc1 | 1 | 1 | 0 | 1 | 1 | · | ·
CC1(C)Cc2cccc(Oc3ccc(S(=O)(=O)N4CCCCC4)cn3)c2O1 | -1 | -2 | -14 | -2 | 20* | -1 | 30*
COc1cc(C(=O)NC(=S)NNC(=O)c2cnccn2)cc(OC)c1OC | -1 | 0 | -1 | 0 | 0 | · | ·
COc1ccc(S(=O)(=O)Nc2ccc(C)cc2)cc1N(C)S(=O)(=O)c1ccc(Cl)cc1 | 0 | -1 | -4 | 1 | 61* | -1 | 32*
CC(=O)Nc1ccc(S(=O)(=O)NCC(=O)OC(C)c2ccccc2Cl)cc1 (configuration not stated) | 5 | 7 | -15 | 0 | 1 | · | ·
Cc1ccc(S(=O)(=O)N(C)CC(=O)O/N=C(\N)c2cccc([N+](=O)[O-])c2)cc1 | 5 | 3 | -21 | -1 | 62* | 0 | 48*
COc1cccc(C2(C)NC(=O)N(CC(=O)Nc3ccc(N4CCOCC4)cc3)C2=O)c1 (configuration not stated) | 0 | 0 | -2 | · | · | · | ·
CN1C(=O)c2ccc(N3CCCC3)cc2C1=O | 4 | 4 | -5 | 1 | 1 | · | ·
CCC(C)(C#CCN1CCCCC1)OC(C)=O (configuration not stated) | 0 | 1 | 3 | 0 | 1 | · | ·
COc1ccc2c(c1)C(C)=CC(C)(C)N2C(=O)CSc1nnc(-c2ccc(C)cc2)o1 | -1 | -1 | -4 | -2 | 37* | -1 | 48*
COc1ccc(-c2csc(NC(=O)c3ccccc3F)n2)cc1 | 1 | -1 | -11 | · | · | · | ·
COc1ccccc1-c1ccc(/C=C2\C=CC(=O)O2)o1 | 44* | 50* | -20 | 17 | 14* | 21* | 13*
O=S(=O)(Nc1ccccc1N1CCCCC1)c1cccs1 | -2 | -4 | -1 | -2 | 14* | -2 | 33*
CC(=O)Nc1ccccc1OCC(=O)c1cc(C)n(Cc2cccs2)c1C | 13 | 12 | -27 | 16 | 28* | 27* | 34*
COc1ccc(OC)c(S(=O)(=O)N2CCCc3ccccc32)c1 | 0 | -3 | -14 | -1 | 48* | -1 | 56*
O=S(=O)(Nc1ccccc1N1CCCCC1)c1ccc(F)cc1 | -1 | -3 | 2 | -3 | 31* | -2 | 78*
CCOc1ccc(N/C(=N/c2nc(C)cc(C)n2)NC(C)=O)cc1 | -1 | -3 | 2 | 2 | 0 | · | ·
Cc1cccc(C)c1NC(=O)COC(=O)c1ccc2c(c1)OCO2 | 0 | 0 | -9 | 1 | 1 | · | ·
